According to ChEMBL document CHEMBL1121573, “2-(Aminomethyl)phenols, a new class of saluretic agents. 1. Effects of nuclear substitution” (J Med Chem, 1980):
Values joined by “and” are separate entries in the source; they are usually repeats but may differ in a detail not shown here. Equal entries are not always repeated. Each block holds one compound with its values, some of them ahead of it.

How the values were obtained:
[1] = system: Rattus norvegicus; assay: Oral diuretic activity was evaluated by measuring K+ excretion in Rat at 81 mg/kg after […] (0-5 hr); type: ADME, organism-based, Urine; design: dose 81 mg/kg
In short: (§1)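 Female Charles-River rats (150–170 g) were kept overnight on a sugar diet with water ad libitum. Test substance was dissolved in DMF and diluted with water containing Tween 80 to a final 4% DMF vehicle, then given po in 5.0 mL. Rats were housed three per metabolism cage, and 0–5 h urine was assayed for Na⁺, K⁺ and Cl⁻ alongside concurrent placebo groups. Values are mequiv × 100 per cage, geometric means of three cages per dose.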

[2] = system: Rattus norvegicus; assay: Oral diuretic activity was evaluated by measuring K+ excretion in Rat at 9 mg/kg […] (0-5 hr); type: ADME, organism-based, Urine; design: dose 9 mg/kg; in short: as §1
[3] = species on record: Rattus norvegicus; assay: Time taken for the decrease in arterial pressure was measured; type: functional, Artery
[4] = system: Rattus norvegicus; assay: Oral diuretic activity was evaluated by measuring Cl- excretion in Rat at 81 mg/kg after po administration (0-5 hr); conditions: in vivo
[5] = system: Rattus norvegicus; assay: Oral diuretic activity was evaluated by measuring K+ excretion in Rat at 27 mg/kg […] (0-5 hr); type: ADME, organism-based, Urine; design: dose 27 mg/kg; in short: as §1
[6] = system: Rattus norvegicus; assay: Oral diuretic activity was evaluated by measuring Cl- excretion in Rat at 9 mg/kg […] (0-5 hr); type: ADME, organism-based, Urine; design: dose 9 mg/kg; conditions: in vivo; in short: as §1
[7] = system: Rattus norvegicus; assay: Oral diuretic activity was evaluated by measuring Na+ excretion in Rat at 81 mg/kg […] (0-5 hr); type: ADME, organism-based, Urine; design: dose 81 mg/kg; conditions: in vivo
[8] = system: Rattus norvegicus; assay: Oral diuretic activity was evaluated by measuring Cl- excretion in Rat at 27 mg/kg […] (0-5 hr); type: ADME, organism-based, Urine; design: dose 27 mg/kg; conditions: in vivo
[9] = system: Rattus norvegicus; assay: Oral diuretic activity was evaluated by measuring Na+ excretion in Rat at 27 mg/kg […] (0-5 hr); type: ADME, organism-based, Urine; design: dose 27 mg/kg; conditions: in vivo
In short: (§2)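 Female Charles-River rats (150–170 g) were kept overnight on a sugar diet with water ad libitum. Compound was dissolved in DMF, then diluted with water containing Tween 80 (3 drops/100 mL) to a final 4% DMF, and given po in 5.0 mL. Rats were housed three per metabolism cage. Urine from 0–5 h was analysed for Na+, K+ and Cl−, with concurrent placebo controls. Values are mequiv × 100 per cage, geometric mean of three cages per dose.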

[10] = system: Rattus norvegicus; assay: Oral diuretic activity was evaluated by measuring K+ excretion in Rat at 27 mg/kg after […] ( 0-5 hr); type: ADME, organism-based, Urine; design: dose 27 mg/kg; conditions: in vivo; in short: as §1
[11] = system: Rattus norvegicus; assay: Oral diuretic activity was evaluated by measuring Na+ excretion in Rat at 27 mg/kg after […] ( 0-5 hr); type: ADME, organism-based, Urine; design: dose 27 mg/kg; in short: as §2
[12] = system: Canis familiaris; assay: Compound administered intravenously at a dose of 5 mg/kg was evaluated for salidiuretic activity measured as sodium ion excretion in Dog; Value ranges from 800-899; type: ADME, organism-based, Canis lupus familiaris, Urine; design: dose 5 mg/kg, route intravenous; unit not given beside the values; conditions: in vivo, iv
In short: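 Conditioned female mongrel dogs, postabsorptive, water-loaded (500 mL po) 1 h before sodium pentobarbital anesthesia (30 mg/kg iv). Bladder catheter; creatinine 4 g sc; phosphate–mannitol buffer pH 7.4 infused (3.0 mL/min) throughout. […] Urine Na+ measured; response scored 0–6.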

[13] = system: Canis familiaris; assay: Oral diuretic activity was evaluated by measuring Cl- excretion in dog at 1 mg/kg after […] ( 0-6 hr); type: ADME, organism-based, Canis lupus familiaris, Urine; design: dose 1 mg/kg, route intraperitoneal; conditions: in vivo
[14] = system: Canis familiaris; assay: Oral diuretic activity was evaluated by measuring Cl- excretion in dog at 5 mg/kg after […] ( 0-6 hr); type: ADME, organism-based, Canis lupus familiaris, Urine; design: dose 5 mg/kg, route intraperitoneal; conditions: in vivo
[15] = system: Canis familiaris; assay: Oral diuretic activity was evaluated by measuring Na+ excretion in dog at 5 mg/kg after ip administration ( 0-6 hr); type: ADME, organism-based, Canis lupus familiaris, Urine; design: dose 5 mg/kg, route intraperitoneal; conditions: in vivo
In short: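 Urine collected over 0–6 h: spontaneous voids were pooled with bladder urine taken by catheterization at 6 h. Urine volume was measured, and aliquots were analysed for Na+, K+ and Cl− by standard methods. Electrolyte excretion is reported as geometric means.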

[16] = Evaluated for salidiuretic activity measured as sodium ion excretion in Rat, administered orally at a dose of 16.5 mg/kg; type: organism-based; design: dose 16.5 mg/kg; conditions: Urine
In short: (§3)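 Female Charles-River rats (150–170 g), overnight on sugar diet with water ad libitum. Compound dissolved in DMF, diluted with water containing Tween 80 (final 4% DMF), given po in 5.0 mL; concurrent vehicle placebo. Three rats per metabolism cage; 0–5 h urine analysed for Na+, K+, Cl-. Values: mequiv × 100 per cage, geometric means of three cages per dose; scored 0–6 by Na+.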

[17] = system: Rattus norvegicus; assay: Evaluated for salidiuretic activity measured as sodium ion excretion in Rat, administered orally at a dose of 50 mg/kg; type: functional, Urine; design: unit not given beside the values; conditions: route oral; in short: as §3
[18] = system: Rattus norvegicus; assay: Oral diuretic activity was evaluated by measuring Cl- excretion in Rat at 81 mg/kg after […] ( 0-5 hr); type: ADME, organism-based, Urine; design: dose 81 mg/kg, route intraperitoneal; conditions: in vivo
[19] = system: Canis familiaris; assay: Oral diuretic activity was evaluated by measuring K+ excretion in dog at 10 mg/kg after ip administration ( 0-6 hr); type: ADME, organism-based, Canis lupus familiaris, Urine; design: dose 10 mg/kg, route intraperitoneal; conditions: in vivo
In short: (§4)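 Spontaneous urine was pooled with bladder urine collected by catheterization at 6 h. Volume was measured and Na+, K+ and Cl− were determined by standard methods. Values are geometric means.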

[20] = system: Rattus norvegicus; assay: Oral diuretic activity was evaluated by measuring K+ excretion in Rat at 81 mg/kg […] ( 0-5 hr); type: ADME, organism-based, Urine; design: dose 81 mg/kg; in short: as §1
[21] = system: Rattus norvegicus; assay: Oral diuretic activity was evaluated by measuring Na+ excretion in Rat at 9 mg/kg […] ( 0-5 hr); type: ADME, organism-based, Urine; design: dose 9 mg/kg; conditions: in vivo, ip; in short: as §2
[22] = system: Canis familiaris; assay: Oral diuretic activity was evaluated by measuring Cl- excretion in dog at 10 mg/kg after […] ( 0-6 hr); type: ADME, organism-based, Canis lupus familiaris, Urine; design: dose 10 mg/kg, route intraperitoneal; conditions: in vivo
[23] = system: Rattus norvegicus; assay: Oral diuretic activity was evaluated by measuring Na+ excretion in Rat at 3 mg/kg […] ( 0-5 hr); type: ADME, organism-based, Urine; design: dose 3 mg/kg; conditions: in vivo, ip; in short: as §2
[24] = system: Rattus norvegicus; assay: Oral diuretic activity was evaluated by measuring K+ excretion in Rat at 9 mg/kg […] ( 0-5 hr); type: ADME, organism-based, Urine; design: dose 9 mg/kg; in short: as §1
[25] = system: Rattus norvegicus; assay: Oral diuretic activity was evaluated by measuring Cl- excretion in Rat at 27 mg/kg after […] ( 0-5 hr); type: ADME, organism-based, Urine; design: dose 27 mg/kg, route intraperitoneal; conditions: in vivo
[26] = system: Canis familiaris; assay: Oral diuretic activity was evaluated by measuring K+ excretion in dog at 5 mg/kg after ip administration ( 0-6 hr); type: ADME, organism-based, Canis lupus familiaris, Urine; design: dose 5 mg/kg, route intraperitoneal; conditions: in vivo; in short: as §4
[27] = system: Canis familiaris; assay: Oral diuretic activity was evaluated by measuring Na+ excretion in dog at 20 mg/kg after […] ( 0-6 hr); type: ADME, organism-based, Canis lupus familiaris, Urine; design: dose 20 mg/kg; conditions: in vivo
In short: (§5)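 Dogs; spontaneous urine was pooled with bladder urine drained by catheter at the end of 6 h. Urine volume was measured, and aliquots were assayed for Na+, K+ and Cl− by standard methods. Values are geometric means, expressed as mequiv over 0–6 h.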

[28] = system: Rattus norvegicus; assay: Oral diuretic activity was evaluated by measuring Cl- excretion in Rat at 9 mg/kg […] ( 0-5 hr); type: ADME, organism-based, Urine; design: dose 9 mg/kg; conditions: in vivo; in short: as §1
[29] = Compound administered orally at a dose of 5 mg/kg was evaluated for salidiuretic activity measured as sodium ion excretion in Rat; type: organism-based; design: dose 5 mg/kg; conditions: Urine; in short: as §3
[30] = system: Canis familiaris; assay: Oral diuretic activity was evaluated by measuring Cl- excretion in dog at 20 mg/kg after […] ( 0-6 hr); type: ADME, organism-based, Canis lupus familiaris, Urine; design: dose 20 mg/kg, route intraperitoneal; conditions: in vivo
[31] = system: Rattus norvegicus; assay: Oral diuretic activity was evaluated by measuring K+ excretion in Rat at 3 mg/kg after […] ( 0-5 hr); type: ADME, organism-based, Urine; design: dose 3 mg/kg; in short: as §1
[32] = system: Rattus norvegicus; assay: Oral diuretic activity was evaluated by measuring Na+ excretion in Rat at 81 mg/kg […] ( 0-5 hr); type: ADME, organism-based, Urine; design: dose 81 mg/kg; in short: as §2
[33] = system: Rattus norvegicus; assay: Maximum fall in mean arterial blood pressure was measured in SH rats when compound was administered at 20 mg/kg perorally; type: functional; conditions: route oral
[34] = system: Canis familiaris; assay: Oral diuretic activity was evaluated by measuring K+ excretion in dog at 20 mg/kg after ip administration ( 0-6 hr); type: ADME, organism-based, Canis lupus familiaris, Urine; design: dose 20 mg/kg, route intraperitoneal; conditions: in vivo; in short: as §4
[35] = system: Canis familiaris; assay: Oral diuretic activity was evaluated by measuring K+ excretion in dog at 1 mg/kg after ip administration ( 0-6 hr); type: ADME, organism-based, Canis lupus familiaris, Urine; design: dose 1 mg/kg, route intraperitoneal; conditions: in vivo; in short: as §4
[36] = system: Rattus norvegicus; assay: Compound administered orally at a dose of 81 mg/kg was evaluated for salidiuretic activity measured as sodium ion excretion in Rat; type: ADME, organism-based, Urine; design: dose 81 mg/kg, route oral; unit not given beside the values; conditions: in vivo, po; in short: as §3
[37] = system: Canis familiaris; assay: Oral diuretic activity was evaluated by measuring Na+ excretion in dog at 1 mg/kg after ip administration ( 0-6 hr); type: ADME, organism-based, Canis lupus familiaris, Urine; design: dose 1 mg/kg, route intraperitoneal; conditions: in vivo; in short: as §4
[38] = system: Canis familiaris; assay: Oral diuretic activity was evaluated by measuring Na+ excretion in dog at 10 mg/kg after […] ( 0-6 hr); type: ADME, organism-based, Canis lupus familiaris, Urine; design: dose 10 mg/kg; conditions: in vivo; in short: as §5
[39] = system: Rattus norvegicus; assay: Oral diuretic activity was evaluated by measuring Cl- excretion in Rat at 3 mg/kg after […] ( 0-5 hr); type: ADME, organism-based, Urine; design: dose 3 mg/kg, route intraperitoneal; conditions: in vivo

Diuretic activity [1]: 0.11
Diuretic activity [2]: 0.27
Diuretic activity [4]: 0.01
Diuretic activity [5]: 0.07
Diuretic activity [6]: 0.02
Diuretic activity [7]: 0.17
Diuretic activity [8]: 0.02
Diuretic activity [9]: 0.04
SMILES: NNc1nncc2ccccc12 [HYDRALAZINE]
Duration [3]: 8 h and 18 h

Diuretic activity [10]: 0.45
Diuretic activity [11]: 1.89
Diuretic activity [12]: 800
Diuretic activity [13]: 6.5
Diuretic activity [14]: 19.63
Diuretic activity [15]: 14.75
Diuretic activity [18]: 3.47
Diuretic activity [19]: 5
Diuretic activity [20]: 0.6
Diuretic activity [21]: 0.94
Diuretic activity [22]: 27.27
Diuretic activity [23]: 0.41
Diuretic activity [24]: 0.32
Diuretic activity [25]: 2.36
Diuretic activity [26]: 4.5
Diuretic activity [27]: 37.25
Diuretic activity [28]: 1.19
Diuretic activity [30]: 50.25
Diuretic activity [31]: 0.25
Diuretic activity [32]: 2.77
Diuretic activity [34]: 8.25
Diuretic activity [35]: 2.25
Diuretic activity [36]: 2.9
Diuretic activity [37]: 5.25
Diuretic activity [38]: 20.64
Diuretic activity [39]: 0.46
SMILES: Cl.NCc1c(O)c(Cl)cc(Cl)c1Cl
Diuretic activity [16]: 1.4
Diuretic activity [17]: 2.4
Diuretic activity [29]: 0.5
MAP [33]: 18 mmHg
